# Only some compounds are listed: those with a hit (about 1.5% of all), similar ones and a draw of the others.
# CXCR6 inh = CXCR6 (human) receptor inhibition. inhibition, % at 20 µM. CHO-K1 PathHunter CXCR6 beta-arrestin, luminescence. 0.36% of 360,000 active; in the data active = inhibition above about 34%, passing the limit was not always enough;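 note: antagonist mode with CXCL16 agonist at 10 nM final; 0% = 10 nM CXCL16 with DMSO and 100% = unstimulated wells without agonist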
# APJ antagonist = APJ receptor antagonism; P35414; 0.32% of 330,000 active; inhibition, % at 20 µM; CHO-K1 APJ beta-arrestin complementation, luminescence;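 active = inhibition above about 40% at 20 µM, limit read from the data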;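 note: cells challenged with 10 nM apelin-13 agonist together with compound; plate controls were apelin-13 plus DMSO wells for no effect and DMSO wells lacking apelin-13 for full effect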
# Target sequence (P35414 whole entry, looked up): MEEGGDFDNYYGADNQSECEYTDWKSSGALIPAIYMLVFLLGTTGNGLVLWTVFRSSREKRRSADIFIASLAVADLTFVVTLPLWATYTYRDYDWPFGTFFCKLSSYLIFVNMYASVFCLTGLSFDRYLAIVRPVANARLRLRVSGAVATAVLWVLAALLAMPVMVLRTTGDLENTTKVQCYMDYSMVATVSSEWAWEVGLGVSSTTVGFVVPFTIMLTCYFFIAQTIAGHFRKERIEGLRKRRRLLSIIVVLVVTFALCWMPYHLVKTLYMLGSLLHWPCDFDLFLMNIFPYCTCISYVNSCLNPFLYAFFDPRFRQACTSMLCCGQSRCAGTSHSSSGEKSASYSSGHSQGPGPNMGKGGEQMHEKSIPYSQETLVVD
# CCR6 antagonist = CCR6 (human) receptor antagonism | P51684 | CHO-K1 CCR6 PathHunter beta-arrestin, luminescence, CCL20-stimulated | inhibition, % at 20 µM | 0.49% of 340,000 active;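 active = compounds whose inhibition of the agonist-driven luminescence signal at 20 µM reaches about 50%, limit read from the data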;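 note: cells stimulated with CCL20 at 14 nM final; plate controls were DMSO with CCL20 for no effect and DMSO without agonist for full effect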
# APJ ag = agonists of human APJ apelin receptor | activation, % at 20 µM | CHO-K1 APJ PathHunter beta-arrestin, luminescence; 0% DMSO wells, 100% apelin | 0.11% of 330,000 active | P35414;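 active = activation more than six SD over the plate average, tested at 20 µM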;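 note: 0% = DMSO alone and 100% = apelin-13 at 10 nM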
#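 assay system = CHO-K1 APJ beta-arrestin complementation cell line | input = cell density 1000 per well | dosing = compound 20 µM once, DMSO 1% | timing = compound 90 min 25 °C, reagent 1 h | measured by = luminescence from split beta-galactosidase complementation, Galacton Star/Emerald II substrate | read-out basis = APJ agonist activity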
# EBI2 block = blocks human EBI2 receptor beta-arrestin signaling; EBI2 beta-arrestin recruitment, luminescence, 7a,25-OHC stimulated; inhibition, % at 5 µM; 0.81% of 360,000 active; in the data active = inhibition above about 38%;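 note: enzyme fragment complementation signal reports receptor beta-arrestin coupling in cells; 0% = agonist plus DMSO wells and 100% = wells without agonist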
# EBI2 antag conf = EBI2 (human) antagonism, single concentration confirmation | EBI2 beta-arrestin luminescence, 7a,25-OHC antagonism | inhibition, % at 5 µM | 29% of 2,400 active | shares compounds with EBI2 block | AID 651997;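 active = inhibition of at least 50%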
# EBI2 agonist = counter-screen for EBI2 antagonists: EBI2 agonist activity; shares compounds with EBI2 block; EBI2-expressing cells, agonist mode, luminescence, 60 min; 0% vehicle, 100% 7α,25-dihydroxycholesterol control; activation, % at 5 µM; 2,400 tested, under 10 active; AID 652000;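 active = activation of at least 50%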
# bGal counter = inhibits E. coli beta-galactosidase, counter-screen for EBI2 antagonists; inhibition, % at 5 µM; purified beta-galactosidase, luminescent Galacton Star, 15 min; 1% of 2,400 active; shares compounds with EBI2 block;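 active = replicate-average signal at least 3 plate SD below neutral wells, shown as high inhibition, flagging enzyme-inhibiting false positives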;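 note: 0% = DMSO wells with enzyme and 100% = wells lacking enzyme; higher means stronger loss of beta-gal luminescence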
# Active calls of the source: *; . = no result given.
SMILES,CXCR6 inh,APJ antagonist,CCR6 antagonist,APJ ag,EBI2 block,EBI2 antag conf,EBI2 agonist,bGal counter
C/C(=N\Nc1nc2ccccc2s1)c1ccc(Br)s1,3,11,-4,0,22,.,.,.
CN(C)c1ccc(NC(=O)c2sc(SCC(=O)Nc3nccs3)nc2N)cc1,-6,-9,3,6,52*,33,2,9
Cc1ccc(S(=O)(=O)NCCC(=O)OCC(=O)N(Cc2ccccc2)C(C)(C)C)cc1,2,10,23,-2,18,.,.,.
COc1ccc(NC(=S)NNC(=S)Nc2cccc(C(F)(F)F)c2)cc1,23,16,39,-4,29,.,.,.
CCCCCN(C(=O)CCC(=O)OCC(=O)N(C)Cc1ccc(C)cc1)c1c(N)n(CCCC)c(=O)[nH]c1=O,-9,7,13,11,-3,.,.,.
CCc1ccc(NC(=O)C(C)OC(=O)c2cc(=O)[nH]c3ccc(S(=O)(=O)Nc4ccc(F)cc4)cc23)cc1 (stereo unspecified),4,16,20,0,12,.,.,.
NC(=N\N=Cc1ccccc1)/C(N)=N/N=Cc1ccccc1,2,.,9,.,48*,38,1,-3
CC(=O)Nc1ccc(N=Cc2c(O)c(C(=O)Nc3ccccc3)cc3ccccc23)cc1,.,-29,-19,3,.,.,.,.
CCc1cc2cc(C(=O)N3CCN(c4ccccc4)CC3)sc2s1,-2,7,-14,-6,83*,46,-2,-15
COc1cccc(NC(=O)C2CCC(CNS(=O)(=O)c3cccs3)CC2)c1 (stereo unspecified),-1,14,1,-5,47*,29,1,-15
C=CCC1(CC=C)CCCN1C(=O)C1CCC(=O)N(CCc2ccc(Cl)cc2)C1 (stereo unspecified),1,9,5,-7,79*,41,-2,-6
CCOc1ncccc1C(=O)Nc1ccc(C(=O)Nc2ccc(OC)cc2)cc1,17,4,4,-7,57*,31,2,1
O=C(c1ccco1)N1CCN(Cc2nnc(-c3ccccc3)o2)CC1,-4,13,-3,-6,0,.,.,.
O=C(COc1ccc2ccccc2c1)N1CCCC1,2,-12,-15,5,33,.,.,.
COc1ccc(OC)c(C(=O)NC(CC(N)=O)c2ccc(N3CCN(c4ccc(F)cc4)CC3)c([N+](=O)[O-])c2)c1 (stereo unspecified),4,20,10,8,-13,.,.,.
S=c1[nH]c(-c2ccc(Br)cc2)cn1CCc1ccccc1,-7,-5,-2,-1,57*,41,2,-1
COc1cc2ccccc2cc1C(=O)NC1CCC(C)CC1 (stereo unspecified),11,-1,18,-4,65*,48,0,4
Cc1ccc2oc(C(=O)N3CCC(O)(c4ccccc4)CC3)c(C)c2c1,4,-16,11,1,84*,78*,1,3
COc1cc(NC(=O)c2cc([N+](=O)[O-])ccc2N2CCOCC2)ccc1NC(=O)c1ccco1,-2,-44,15,-3,55*,7,-1,-4
Cc1nc(C)c(-c2csc(Nc3ccc(C(=O)O)c(O)c3)n2)s1,-5,8,8,1,4,.,.,.
O=C(COc1ccc(Cl)cc1)N1CCN(S(=O)(=O)c2ccccc2)CC1,-2,-9,5,3,87*,68*,-1,-15
Cc1ccc(NCCNc2ccc(C)cc2)cc1,2,10,-3,3,47*,58*,3,0
N#Cc1c(N)n(-c2ccc(N)cc2)c2nc3ccccc3nc12,2,5,12,-3,-6,.,.,.
CC(C)=CCC/C(C)=C/Cc1c(O)ccc(C(=O)/C=C/c2ccc(O)cc2)c1O,11,-48,28,-8,43*,49,1,3
CC(C)CNc1ncnc2c1ncn2[C@H]1CN(CCN2CCOCC2)C[C@@H](CO)O1,9,.,.,.,-6,.,.,.
COC(=O)c1cc(=O)n(CCc2ccc(OC)c(OC)c2)c(=Nc2ccc(F)c(Cl)c2)s1,15,14,17,-2,63*,62*,-1,-8
